# Source: ChEMBL document CHEMBL4118104, “Design, Synthesis, and Evaluation of Orally Bioavailable Quinoline-Indole Derivatives as Innovative Multitarget-Directed Ligands: Promotion of Cell Proliferation in the Adult Murine Hippocampus for the Treatment of Alzheimer's Disease” (J Med Chem, 2018)
# Active and inactive are the calls of the source. The rule behind the calls is not given here.
# How the values were obtained:
# SH-SY5Y = assay: Neuroprotective activity against t-BuOOH-induced oxidative stress in human SH-SY5Y cells assessed as inhibition ROS accumulation pre-incubated for 24 hrs before t-BuOOH challnge for 30 mins by DCFH-DA probe based fluorescence assay; format: functional, cell-based
# Outline: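 SH-SY5Y cells; test agents at 1–0.01 µM, oxidative stress induced by tert-butyl hydroperoxide; intracellular ROS read by DCFH-DA fluorescence; at least three independent experiments in sextuplicate; EC50 derived.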
# PC-12 [1] = assay: Cytotoxicity against rat undifferentiated PC12 cells at 0.5 to 50 uM after 72 hrs by MTT assay; format: cell-based; settings: pc-12, 72 h
# [2] = Permeability of compound at 100 ug/ml after 10 hrs by PAMPA assay; format: ADME; settings: read-out: permeability
# PC-12 [3] = assay: Induction of rat PC12 cell proliferation at 0.5 to 50 uM after 72 hrs by microscopic analysis; format: functional, cell-based
# Outline: (§1)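 Undifferentiated PC12 cells cultured 72 h with compound at 0.5–50 µM (images at 10 µM) or with NGF 50 ng/ml, then examined under a digital microscope.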
# PC-12 [4] = assay: Induction of rat PC12 cell proliferation at 10 uM after 72 hrs by microscopic analysis; format: functional, cell-based; outline: as §1
# Mus musculus [5] = assay: Induction of cell proliferation in C57BL/6 mouse hippocampal neurons in DG region assessed as BrdU-incorporation at 30 mg/kg, po administered via gavage for 7 days by immunohistochemical analysis (reference value: 2.2%); format: functional
# Outline: (§2)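 C57BL/6 mice, 12 weeks old, n = 6, individually housed beforehand without wheels. Compound gavaged 30 mg/kg/day for 7 days with daily IP BrdU 50 mg/kg; BrdU+ cells counted by immunohistochemistry per hippocampal volume; two-way ANOVA.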
# Mus musculus [6] = assay: Toxicity in C57BL/6 mouse assessed as effect on body weight at 677 to 2000 mg/kg, ig measured continuously during first 4 hrs, intermittently for following 24 hrs and occasionally thereafter for 14 consecutive days; format: organism-based; settings: in vivo, po
# Mus musculus [7] = assay: Induction of cell proliferation in C57BL/6 mouse hippocampal neurons in CA2 region assessed as BrdU-incorporation at 30 mg/kg, po administered via gavage for 7 days by immunohistochemical analysis (reference value: 2.4%); format: functional; outline: as §2
# Mus musculus [8] = assay: Induction of cell proliferation in C57BL/6 mouse hippocampal neurons in CA1 region assessed as BrdU-incorporation at 0.5 uL/hr, icv for 7 days by immunohistochemical analysis (reference value: 3.2%); format: functional
# Mus musculus [9] = assay: Toxicity in C57BL/6 mouse assessed as macroscopic abnormalities of intestine at 677 to 2000 mg/kg, ig after 14 consecutive days; format: organism-based; settings: in vivo, po
# Mus musculus [10] = assay: Toxicity in C57BL/6 mouse assessed as mortality at 677 to 2000 mg/kg, ig measured continuously during first 4 hrs, intermittently for following 24 hrs and occasionally thereafter for 14 consecutive days; format: organism-based; settings: in vivo, po
# Outline: (§3)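 Adult C57BL/6 mice, 12 weeks old, given single intragastric doses of 0, 677, 1333 or 2000 mg/kg (n = 6 per dose, 3 male and 3 female). Abnormal behaviour and deaths observed continuously for the first 4 h, intermittently over the next 24 h, then occasionally for 14 days to catch delayed effects.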
# Mus musculus [11] = assay: Toxicity in C57BL/6 mouse assessed as histological abnormalities of liver at 2000 mg/kg, ig after 14 consecutive days by hematoxylin/eosin dye-based microscopic analysis; format: organism-based; settings: in vivo, po, 336 h
# Outline: (§4)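 Adult C57BL/6 mice, 12 weeks old, single intragastric doses of 0, 677, 1333 or 2000 mg/kg (n = 6 per dose, 3 male/3 female); behaviour and mortality observed over 14 days; liver, heart, lung and brain examined by HE staining at 2000 mg/kg.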
# Mus musculus [12] = assay: Induction of cell proliferation in C57BL/6 mouse hippocampal neurons in CA1 region assessed as BrdU-incorporation at 30 mg/kg, po administered via gavage for 7 days by immunohistochemical analysis (reference value: 2.3%); format: functional; outline: as §2
# Mus musculus [13] = assay: Induction of cell proliferation in C57BL/6 mouse hippocampal neurons in CA3 region assessed as BrdU-incorporation at 0.5 uL/hr, icv for 7 days by immunohistochemical analysis (reference value: 1.4%); format: functional
# Mus musculus [14] = assay: Toxicity in C57BL/6 mouse assessed as macroscopic abnormalities of heart at 677 to 2000 mg/kg, ig after 14 consecutive days; format: organism-based; settings: in vivo, po
# Mus musculus [15] = assay: Toxicity in C57BL/6 mouse assessed as histological abnormalities of heart at 2000 mg/kg, ig after 14 consecutive days by hematoxylin/eosin dye-based microscopic analysis; format: organism-based; settings: in vivo, po; outline: as §4
# Mus musculus [16] = assay: Toxicity in C57BL/6 mouse assessed as macroscopic abnormalities of spleen at 677 to 2000 mg/kg, ig after 14 consecutive days; format: organism-based; settings: in vivo, po
# Mus musculus [17] = assay: Induction of cell proliferation in C57BL/6 mouse hippocampal neurons in DG region assessed as BrdU-incorporation at 0.5 uL/hr, icv for 7 days by immunohistochemical analysis (reference value: 7.8%); format: functional
# Mus musculus [18] = assay: Toxicity in C57BL/6 mouse assessed as macroscopic abnormalities of liver at 677 to 2000 mg/kg, ig after 14 consecutive days; format: organism-based; settings: in vivo, po
# Mus musculus [19] = assay: Toxicity in C57BL/6 mouse assessed as macroscopic abnormalities of stomach at 677 to 2000 mg/kg, ig after 14 consecutive days; format: organism-based; settings: in vivo, po
# Mus musculus [20] = assay: Toxicity in C57BL/6 mouse assessed as histological abnormalities of brain at 2000 mg/kg, ig after 14 consecutive days by hematoxylin/eosin dye-based microscopic analysis; format: organism-based; settings: in vivo, po, 336 h; outline: as §4
# Mus musculus [21] = assay: Toxicity in C57BL/6 mouse assessed as macroscopic abnormalities of kidney at 677 to 2000 mg/kg, ig after 14 consecutive days; format: organism-based; settings: in vivo, po
# [22] = Half life in Sprague-Dawley rat liver microsomes at 100 uM up to 180 mins by HPLC-UV analysis; settings: microsomes
# [23] = Metabolic stability in Sprague-Dawley rat liver microsomes assessed as metabolic rate constant at 100 uM up to 180 mins by HPLC-UV analysis; settings: 3 h
# Mus musculus [24] = assay: Toxicity in C57BL/6 mouse assessed as effect on food intake at 677 to 2000 mg/kg, ig measured continuously during first 4 hrs, intermittently for following 24 hrs and occasionally thereafter for 14 consecutive days; format: organism-based; settings: in vivo, po
# Mus musculus [25] = assay: Toxicity in C57BL/6 mouse assessed as macroscopic abnormalities of lung at 677 to 2000 mg/kg, ig after 14 consecutive days; format: organism-based; settings: in vivo, po, 336 h
# Mus musculus [26] = assay: Toxicity in C57BL/6 mouse assessed as abnormal behavior at 677 to 2000 mg/kg, ig measured continuously during first 4 hrs, intermittently for following 24 hrs and occasionally thereafter for 14 consecutive days; format: organism-based; settings: in vivo, po; outline: as §3
# Mus musculus [27] = assay: Toxicity in C57BL/6 mouse assessed as effect on water intake at 677 to 2000 mg/kg, ig measured continuously during first 4 hrs, intermittently for following 24 hrs and occasionally thereafter for 14 consecutive days; format: organism-based; settings: in vivo, po
# Mus musculus [28] = assay: Induction of cell proliferation in C57BL/6 mouse hippocampal neurons in CA3 region assessed as BrdU-incorporation at 30 mg/kg, po administered via gavage for 7 days by immunohistochemical analysis (reference value: 1.5%); format: functional; outline: as §2
# Mus musculus [29] = assay: Toxicity in C57BL/6 mouse assessed as histological abnormalities of lung at 2000 mg/kg, ig after 14 consecutive days by hematoxylin/eosin dye-based microscopic analysis; format: organism-based; settings: in vivo, po, 336 h; outline: as §4
# Mus musculus [30] = assay: Induction of cell proliferation in C57BL/6 mouse hippocampal neurons in CA2 region assessed as BrdU-incorporation at 0.5 uL/hr, icv for 7 days by immunohistochemical analysis (reference value: 2.4%); format: functional
structure (smiles),measurement,setting,value
Oc1c(Cl)cc(Cl)c2ccc(-c3cc4cc5c(cc4[nH]3)OCO5)nc12,EC50,SH-SY5Y,330 nM
same,Activity,PC-12 [1],Non-Toxic
same,"Papp at 10 h, 100 ug/ml",[2],4.9 ×10⁻⁶ cm/s
Oc1cccc2ccc(-c3cc4ccc5c(c4[nH]3)OCO5)nc12 [listing 1 of 2 here],Activity,PC-12 [3],Active
same,Activity,PC-12 [4],Active
Oc1cccc2ccc(-c3cc4ccc5c(c4[nH]3)OCO5)nc12 [listing 2 of 2 here],EC50,SH-SY5Y,260 nM
same,Activity,PC-12 [1],Non-Toxic
same,"Papp at 10 h, 100 ug/ml",[2],5.9 ×10⁻⁶ cm/s
Oc1ccc2[nH]c(-c3ccc(O)c4ncccc34)cc2c1,Activity,PC-12 [1],Toxic
same,"Papp at 10 h, 100 ug/ml",[2],9.1 ×10⁻⁶ cm/s
Oc1c(Cl)cc(Cl)c2ccc(-c3cc4cc(Cl)ccc4[nH]3)nc12,Activity,PC-12 [3],Active
same,Activity,PC-12 [4],Active
CN(C)CCCN1c2ccccc2Sc2ccc(Cl)cc21 [CHLORPROMAZINE],"Papp at 10 h, 100 ug/ml",[2],5.9 ×10⁻⁶ cm/s
Oc1ccc2[nH]c(-c3cc(Cl)c(O)c4ncccc34)cc2c1,Activity,PC-12 [1],Toxic
same,"Papp at 10 h, 100 ug/ml",[2],6.8 ×10⁻⁶ cm/s
Cl.Oc1cccc2ccc(-c3cc4ccc5c(c4[nH]3)OCO5)nc12,Activity,Mus musculus [5],7.6%
same,Activity,Mus musculus [6],Non-Toxic
same,Activity,Mus musculus [7],7.5%
same,Activity,Mus musculus [8],61.9%
same,Activity,Mus musculus [9],Non-Toxic
same,Activity,Mus musculus [10],Non-Toxic
same,Activity,Mus musculus [11],Non-Toxic
same,Activity,Mus musculus [12],8%
same,Activity,Mus musculus [13],49.3%
same,Activity,Mus musculus [14],Non-Toxic
same,Activity,Mus musculus [15],Non-Toxic
same,Activity,Mus musculus [16],Non-Toxic
same,Activity,Mus musculus [17],43.6%
same,Activity,Mus musculus [18],Non-Toxic
same,Activity,Mus musculus [19],Non-Toxic
same,Activity,Mus musculus [20],Non-Toxic
same,Activity,Mus musculus [21],Non-Toxic
same,"half-life at 3 h, 100 µM",[22],0.977 h
same,K,[23],0.01183 min⁻¹
same,Activity,Mus musculus [24],Non-Toxic
same,Activity,Mus musculus [25],Non-Toxic
same,Activity,Mus musculus [26],Non-Toxic
same,Activity,Mus musculus [27],Non-Toxic
same,Activity,Mus musculus [28],3.9%
same,Activity,Mus musculus [29],Non-Toxic
same,Activity,Mus musculus [30],56.1%
Oc1cccc2ccc(-c3cc4ccccc4[nH]3)nc12,"Papp at 10 h, 100 ug/ml",[2],8 ×10⁻⁶ cm/s
Oc1ccc(-c2cc3ccccc3[nH]2)c2cccnc12,Activity,PC-12 [1],Toxic
same,"Papp at 10 h, 100 ug/ml",[2],12.8 ×10⁻⁶ cm/s
COc1cc2c(cc1OC)C(=O)C(CC1CCN(Cc3ccccc3)CC1)C2 (stereo not drawn) [DONEPEZIL],"half-life at 3 h, 100 µM",[22],1.3 h
same,K,[23],0.00889 min⁻¹
COc1cc2cc(-c3ccc4c(Cl)cc(Cl)c(O)c4n3)[nH]c2cc1OC,Activity,PC-12 [1],Toxic
same,"Papp at 10 h, 100 ug/ml",[2],3.9 ×10⁻⁶ cm/s
